Key:
[1] = molecular target: T1, ATP-dependent translocase ABCB1 (Homo sapiens, UniProt P08183); test: Inhibition of P-gp overexpressed in human 12D7-MDR cells assessed as inhibition of calcein-AM efflux after 30 mins by flow cytometry; type: cell-based; conditions: for inhibition (INH): human, 0.5 h
Procedure, shortened: (§1)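 12D7-MDR cells (RPMI 1640, 10% FBS, 37 °C, 5% CO2), 125,000 in suspension in BME with calcein-AM 0.25 µM or NBD-Aba 5 µM final, plus increasing inhibitor concentrations, 30 min at 37 °C, DMSO held at 1%. Controls: GF120918 1 µM (positive), 1% DMSO (negative). Cells resuspended in ice-cold PBS pH 7.4; FL1 flow cytometry, 10,000 cells per point; IC50 from mean fluorescence.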

[2] = molecular target: T1, ATP-dependent translocase ABCB1; test: Inhibition of P-gp overexpressed in human 12D7-MDR cells assessed as inhibition of NBD-Aba efflux after 30 mins by flow cytometry; type: cell-based; conditions: for inhibition (INH): human, 0.5 h; procedure, shortened: as §1
[3] = molecular target: T1, ATP-dependent translocase ABCB1; test: Inhibition of P-gp in human CMEC/D3 cells assessed as inhibition of NBD-Aba efflux after 30 mins by flow cytometry; type: cell-based
Procedure, shortened: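 hCMEC/D3 brain endothelial cells with endogenous P-gp, grown in supplemented EGM-2 on collagenated flasks. 125,000 cells in suspension in BME with NBD-Aba 5 µM final and increasing inhibitor concentrations, 30 min at 37 °C, 1% DMSO constant. GF120918 1 µM served as positive control. Cells resuspended in ice-cold PBS; FL1 flow cytometry on 10,000 cells; IC50 from mean fluorescence.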

[4] = molecular target: T1, ATP-dependent translocase ABCB1; test: Inhibition of P-gp in human MCF7/DX1 cells assessed as cellular accumulation of NBD-Aba at 20 uM by confocal laser microscopy; type: cell-based; conditions: mcf7/dx1, 20 µM
Procedure, shortened: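 Confocal microscopy of MCF-7/DX1 cells given NBD-Aba 5 µM, with or without inhibitor at 20 µM.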

[5] = molecular target: T1, ATP-dependent translocase ABCB1; test: Displacement of [125I]-iodoarylazidoprazosin from human P-gp expressed in baculovirus-infected insect Sf9 cells incubated for 10 mins followed by UV light illumination for 20 mins by autoradiography
Procedure, shortened: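 Crude membranes (25 µg) from Sf9 cells infected with BV-MDR1 expressing human P-gp (72 h at 27 °C). Incubated 10 min at room temperature in the dark in 50 mM Tris-HCl pH 7.5 with 1 mM DTT and protease inhibitors, with [125I]-IAAP (~2200 Ci/mmol) and increasing inhibitor, then photo-crosslinked. Controls: 2.5% DMSO or GF120918 10 µM. Autoradiography and densitometry; values as percent of DMSO control, IC50 fitted.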

[6] = molecular target: P-gp (ABCB1) (Homo sapiens, UniProt P08183); test: Ratio of inhibition of P-gp in human CMEC/D3 cells using NBD-Aba as substrate to inhibition of P-gp in human MCF7/DX1 cells using NBD-Aba as substrate; type: cell-based; conditions: CMEC/D3 cells and MCF7/DX1 cells, probe NBD-Aba
[7] = molecular target: T1, ATP-dependent translocase ABCB1; test: Ratio of inhibition of P-gp overexpressed in human 12D7-MDR cells using NBD-Aba as substrate to inhibition of P-gp in human MCF7/DX1 cells using NBD-Aba as substrate; type: cell-based
[8] = molecular target: T1, ATP-dependent translocase ABCB1; test: Inhibition of P-gp in human MCF7/DX1 cells assessed as cellular accumulation of NBD-Aba after 30 mins by flow cytometry; type: cell-based; conditions: mcf7/dx1, 0.5 h
Procedure, shortened: (§2)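 MCF-7/DX1 cells are maintained with 1 µM doxorubicin. 125,000 cells in BME, pretreated with substrate (BODIPY-prazosin 0.5 µM, NBD-Aba 5 µM or doxorubicin 3 µM final), then incubated with increasing inhibitor concentrations for 30 min at 37 °C in 1% DMSO. For doxorubicin, cells are re-pelleted and incubated a further 30 min in inhibitor-containing BME. Read-out: flow cytometry, FL1 for BODIPY-prazosin and NBD-Aba, FL2 (585/42) for doxorubicin; IC50 from mean fluorescence. GF120918 1 µM as positive control.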

[9] = molecular target: T1, ATP-dependent translocase ABCB1; test: Inhibition of P-gp in human MCF7/DX1 cells assessed as cellular accumulation of [3H]-daunomycin after 30 mins by scintillation counting analysis; type: cell-based; conditions: mcf7/dx1, 40 min, in the assay text read “40 mins” for “30 mins”
Procedure, shortened: (§3)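 MCF-7/DX1 cells, 500,000 per well, seeded the day before and washed with ice-cold PBS. Incubated 40 min at 37 °C in BME with 5% calf serum, 0.25 µCi/mL [3H]-daunomycin and varying inhibitor concentrations; GF120918 1 µM as positive control. Cells washed, trypsinized 1 h at 37 °C, then scintillation counted. Counts normalized per 10,000 cells; IC50 from fitted concentration–response curves.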

[10] = molecular target: T1, ATP-dependent translocase ABCB1; test: Inhibition of P-gp in human MCF7/DX1 cells assessed as cellular accumulation of doxorubicin after 30 mins by flow cytometry; type: cell-based; conditions: mcf7/dx1, 0.5 h; procedure, shortened: as §2
[11] = molecular target: T1, ATP-dependent translocase ABCB1; test: Inhibition of P-gp in human MCF7/DX1 cells assessed as cellular accumulation of BODIPY-prazosin after 30 mins by flow cytometry; type: cell-based; conditions: mcf7/dx1, 0.5 h; procedure, shortened: as §2
[12] = molecular target: T1, ATP-dependent translocase ABCB1; test: Inhibition of P-gp in human MCF7/DX1 cells assessed as cellular accumulation of NBD-Aba up to 100 uM after 30 mins by flow cytometry; type: cell-based; conditions: mcf7/dx1, 0.5 h; procedure, shortened: as §2
[13] = molecular target: T1, ATP-dependent translocase ABCB1; test: Inhibition of P-gp in human MCF7/DX1 cells assessed as cellular accumulation of [3H]-daunomycin up to 100 uM after 30 mins by scintillation counting analysis; type: cell-based; conditions: mcf7/dx1, 40 min, in the assay text read “40 mins” for “30 mins”; procedure, shortened: as §3
[14] = molecular target: T1, ATP-dependent translocase ABCB1; test: Inhibition of P-gp in human MCF7/DX1 cells assessed as cellular accumulation of doxorubicin up to 100 uM after 30 mins by flow cytometry; type: cell-based; conditions: mcf7/dx1, 0.5 h; procedure, shortened: as §2
[15] = molecular target: T1, ATP-dependent translocase ABCB1; test: Inhibition of P-gp in human MCF7/DX1 cells assessed as cellular accumulation of BODIPY-prazosin up to 100 uM after 30 mins by flow cytometry; type: cell-based; conditions: mcf7/dx1, 0.5 h; procedure, shortened: as §2

T1 sequence (P08183 whole entry): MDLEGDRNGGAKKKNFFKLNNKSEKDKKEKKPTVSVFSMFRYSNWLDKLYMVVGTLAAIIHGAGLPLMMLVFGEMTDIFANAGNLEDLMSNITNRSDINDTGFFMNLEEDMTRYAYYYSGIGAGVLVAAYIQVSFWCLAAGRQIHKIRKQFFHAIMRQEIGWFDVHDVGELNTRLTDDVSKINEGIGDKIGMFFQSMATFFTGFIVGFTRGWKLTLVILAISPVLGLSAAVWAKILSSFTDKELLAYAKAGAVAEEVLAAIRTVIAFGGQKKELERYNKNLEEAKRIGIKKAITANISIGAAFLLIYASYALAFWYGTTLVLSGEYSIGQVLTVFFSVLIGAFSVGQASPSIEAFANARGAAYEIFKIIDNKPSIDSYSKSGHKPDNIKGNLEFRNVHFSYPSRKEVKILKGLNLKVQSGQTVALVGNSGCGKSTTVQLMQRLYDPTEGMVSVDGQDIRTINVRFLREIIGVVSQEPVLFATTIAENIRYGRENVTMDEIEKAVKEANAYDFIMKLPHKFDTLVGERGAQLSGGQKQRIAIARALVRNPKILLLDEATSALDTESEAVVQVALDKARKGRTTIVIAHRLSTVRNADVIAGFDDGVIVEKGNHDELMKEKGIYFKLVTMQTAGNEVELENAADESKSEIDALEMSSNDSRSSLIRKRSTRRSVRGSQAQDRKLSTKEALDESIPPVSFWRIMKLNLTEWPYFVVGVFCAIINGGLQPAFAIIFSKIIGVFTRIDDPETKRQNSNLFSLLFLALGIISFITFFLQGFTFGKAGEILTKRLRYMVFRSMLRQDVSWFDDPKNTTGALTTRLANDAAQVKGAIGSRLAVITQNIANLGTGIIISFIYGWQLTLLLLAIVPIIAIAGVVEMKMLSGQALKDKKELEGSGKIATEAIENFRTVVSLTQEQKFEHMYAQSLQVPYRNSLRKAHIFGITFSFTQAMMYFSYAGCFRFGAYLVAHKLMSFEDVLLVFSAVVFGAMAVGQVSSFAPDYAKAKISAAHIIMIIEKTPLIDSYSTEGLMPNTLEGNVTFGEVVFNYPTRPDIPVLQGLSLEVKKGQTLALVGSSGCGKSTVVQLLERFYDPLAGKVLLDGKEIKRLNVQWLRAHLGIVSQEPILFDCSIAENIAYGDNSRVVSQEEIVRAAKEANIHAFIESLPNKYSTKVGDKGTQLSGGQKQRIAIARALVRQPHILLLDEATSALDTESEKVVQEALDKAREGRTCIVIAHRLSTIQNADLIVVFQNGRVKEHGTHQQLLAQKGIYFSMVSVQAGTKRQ
P-gp (ABCB1), sequence (P08183 whole entry): as above

**Q.** `Nc1nc(NC2CC2)c2ncn([C@H]3C=C[C@@H](COC(=O)CCC(=O)OC[C@@H]4C=C[C@H](n5cnc6c(NC7CC7)nc(N)nc65)C4)C3)c2n1` was tested. Which IC50 [1] did it give?
**A.** The IC50 was 50000 nM.

**Q.** What about the “inhibition (INH)” value [1] of the same compound?
**A.** The value was “Dose-dependent effect”.

**Q.** `Nc1nc(NC2CC2)c2ncn([C@H]3C=C[C@@H](COC(=O)CCCCCC(=O)OC[C@@H]4C=C[C@H](n5cnc6c(NC7CC7)nc(N)nc65)C4)C3)c2n1` was tested. Which IC50 [2] did it give?
**A.** The IC50 was 10500 nM.

**Q.** What about the “inhibition (INH)” value [2] of the same compound?
**A.** The value was “Dose-dependent effect”.

**Q.** What about the IC50 [1] of the same compound?
**A.** Its IC50 is 7700 nM.

**Q.** And the “inhibition (INH)” value [1]?
**A.** The value was “Dose-dependent effect”.

**Q.** And the IC50 [3]?
**A.** Its IC50 is 4100 nM.

**Q.** `Nc1nc(NC2CC2)c2ncn([C@H]3C=C[C@@H](COC(=O)CCCCCCCC(=O)OC[C@@H]4C=C[C@H](n5cnc6c(NC7CC7)nc(N)nc65)C4)C3)c2n1` was tested. Which IC50 [2] did it give?
**A.** Its IC50 is 2600 nM.

**Q.** What about the “inhibition (INH)” value [2] of the same compound?
**A.** The value was “Dose-dependent effect”.

**Q.** What about the IC50 [1] of the same compound?
**A.** Its IC50 is 2600 nM.

**Q.** What about the “inhibition (INH)” value [1] of the same compound?
**A.** The value was “Dose-dependent effect”.

**Q.** And the IC50 [3]?
**A.** Its IC50 is 3800 nM.

**Q.** Which results are given for `Nc1nc(NC2CC2)c2ncn([C@H]3C=C[C@@H](COC(=O)CCCCCCCCC(=O)OC[C@@H]4C=C[C@H](n5cnc6c(NC7CC7)nc(N)nc65)C4)C3)c2n1`?
**A.** IC50 [2]: 2100 nM; inhibition (INH) [2]: Dose-dependent effect; IC50 [1]: 2300 nM; inhibition (INH) [1]: Dose-dependent effect; inhibition (INH) [4]: Active; IC50 [5]: 240 nM; inhibition (INH) ([5]; human, sf9, 10 min): Dose-dependent effect; selectivity ratio [6]: 3; Ratio [7]: 6; INH [8]: 11.8 µM; INH [9]: 9.2 µM; INH [10]: 12.8 µM; INH [11]: 5.1 µM; IC50 [3]: 3600 nM

**Q.** What does the source list for `Nc1nc(NC2CC2)c2ncn([C@H]3C=C[C@@H](COC(=O)CCCCCCCCCCC(=O)OC[C@@H]4C=C[C@H](n5cnc6c(NC7CC7)nc(N)nc65)C4)C3)c2n1`?
**A.** IC50 [2]: 1800 nM; inhibition (INH) [2]: Dose-dependent effect; IC50 [1]: 1400 nM; inhibition (INH) [1]: Dose-dependent effect; IC50 [3]: 1100 nM

**Q.** `Nc1nc(NC2CC2)c2ncn([C@H]3C=C[C@@H](CO)C3)c2n1` [ABACAVIR] was tested. Which IC50 [2] did it give?
**A.** Its IC50 is over 500000 nM.

**Q.** And the IC50 [1]?
**A.** The IC50 was over 500000 nM.

**Q.** And the “inhibition (INH)” value [12]?
**A.** Its value is “Not Active”.

**Q.** What about the “inhibition (INH)” value [13] of the same compound?
**A.** Its value is “Not Active”.

**Q.** And the “inhibition (INH)” value [14]?
**A.** The value was “Not Active”.

**Q.** What about the “inhibition (INH)” value [15] of the same compound?
**A.** The value was “Not Active”.

**Q.** And the IC50 [3]?
**A.** Its IC50 is over 500000 nM.

From ChEMBL document CHEMBL3217676, “Homodimers of the Antiviral Abacavir as Modulators of P-glycoprotein Transport in Cell Culture: Probing Tether Length” (Medchemcomm, 2013)
